High-throughput results (PubChem BioAssay)
RGS4 act: RGS4 potentiators or activators, primary screen, cell-based, HEK293 M3R inducible RGS4, calcium flux; carbachol calcium flux Fluo4; hits give low values; B-score at 10 µM; 0.92% of 310,000 active; AID 463111, 2010;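 active means B-score of the integrated calcium signal more than 4 SD below the library mean, with starting fluorescence not abnormally high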;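 further: negative B-score means reduced calcium response which marks RGS4 activation or potentiation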
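test system = HEK293 cells with stable M3R and inducible RGS4 | schedule = recording 10 s baseline at 1 Hz, 100 s post-agonist | technique = Fluo4-AM (2 µM) calcium-flux fluorescence, kinetic read | measure = Agonist-evoked peak-minus-minimum fluorescence over baseline, integrated ratio, B score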
MrgX1 PAM: positive allosteric modulators of MrgX1, primary screen, HEK293 cells, Fluo-4 calcium flux; Mas-related G-protein coupled receptor member X1 (Homo sapiens), Q96LB2; FDSS; hits give high values; B-score at 10 µM; 0.63% of 310,000 active; AID 588675, 2011;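 active means plate-corrected calcium response at least 3 library SD above typical, normal starting fluorescence, not activating the receptor alone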;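 further: compound read alongside a low EC10 to EC30 dose of BAM8-22 agonist; peak minus trough fluorescence over baseline measured at the second addition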
Target sequence (Q96LB2 whole entry, looked up): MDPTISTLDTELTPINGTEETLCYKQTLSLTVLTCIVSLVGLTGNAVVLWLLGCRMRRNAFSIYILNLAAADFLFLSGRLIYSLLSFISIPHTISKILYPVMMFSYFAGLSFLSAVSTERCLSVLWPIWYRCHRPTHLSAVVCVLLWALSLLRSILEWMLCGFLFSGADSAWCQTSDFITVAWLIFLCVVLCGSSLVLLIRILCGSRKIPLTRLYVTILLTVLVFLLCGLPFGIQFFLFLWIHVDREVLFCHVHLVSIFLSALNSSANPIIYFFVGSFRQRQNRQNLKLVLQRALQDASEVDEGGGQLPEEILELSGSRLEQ
MrgX1 agonist: agonists of human MrgX1 receptor, primary screen, HEK293 cells, Fluo-4 calcium flux; Mas-related G-protein coupled receptor member X1 (Homo sapiens), Q96LB2; Fluo-4 calcium fluorescence, agonist mode; hits give high values; B-score at 10 µM; 0.44% of 310,000 active; AID 588627, 2011;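 active means calcium response B-score plate-corrected fluorescence ratio at least 3 library SD, with starting fluorescence B-score inside 5 SD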
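Test system: HEK293 cells stably expressing human MrgX1 receptor; amount: 15,000 cells per well; doses: compound delivered in addition one of three; times: overnight plating before 1 h dye loading; detection: Fluo-4 NW calcium-flux fluorescence, kinetic read; read-out basis: B-scored fluorescence response ratio; controls: positive and negative controls per plate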
MrgX1 antag: antagonists of human MrgX1 receptor, primary screen, HEK293 cells, Fluo-4 calcium flux; BAM8-22 antagonism; hits give low values; B-score at 10 µM; 1.3% of 310,000 active; AID 588676, 2011;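 active means calcium-response B-score plate-corrected more than 3 library SD below zero, starting fluorescence within 5 deviations, no agonist response on first addition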;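 further: peak minus trough fluorescence over baseline after final BAM8-22 challenge near maximal dose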
RGS4 inh: RGS4 inhibitors, primary screen, cell-based, HEK293 M3R inducible RGS4, calcium flux | Regulator of G-protein signaling 4 (Homo sapiens), P49798 | Fluo-4 calcium flux; hits give high values; triggered by carbachol at its EC20 | B-score at 10 µM | 0.45% of 310,000 active;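 active means B-score, a plate-corrected calcium signal, over three deviations above library mean, with baseline fluorescence within five deviations of library mean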;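 further: RGS4 expression induced by doxycycline in cells with stable M3 receptor; B-score is computed from the integrated fluorescence ratio over baseline after carbachol; higher B-score means a larger calcium signal and so more RGS4 inhibition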
Target sequence (P49798 whole entry, looked up): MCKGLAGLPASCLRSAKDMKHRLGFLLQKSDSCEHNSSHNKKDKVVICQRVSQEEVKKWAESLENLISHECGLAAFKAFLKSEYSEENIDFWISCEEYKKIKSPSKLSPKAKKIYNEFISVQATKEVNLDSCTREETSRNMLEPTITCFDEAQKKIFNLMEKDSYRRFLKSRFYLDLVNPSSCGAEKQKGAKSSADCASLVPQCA
RGS4 act valid: reduced carbachol calcium response, RGS4-induced M3R cells, confirmation, RGS4 activator project, cell-based, HEK293 M3R/RGS4 inducible, calcium flux, duplicate | inhibition, % at 10 µM | carbachol calcium flux Fluo4 | 89% of 1,100 active | AID 602282, 2012 | shares compounds with RGS4 act;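 active means inhibition above 3 SD of the buffer control wells, cut at about 41% in these data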;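 further: signal is the integrated peak-minus-minimum Fluo4 fluorescence over baseline ratio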
RGS4 act ctr: activity in cells without induced RGS4 expression; shares compounds with RGS4 act; HEK293 M3R non-induced RGS4, Fluo4 calcium flux; after carbachol challenge at its EC90; inhibition, % at 10 µM; 82% of 1,100 active; AID 602283;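 active means inhibition exceeding 3 SD of buffer-only control wells, cut at about 26% in these data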;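 further: percent drop in integrated peak-minus-baseline over baseline Fluo4 ratio after carbachol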
Each line names hits and unclear results; the compound was inactive in the other large screens (follow-up assays come after a bar, where shown). Compounds with a hit are over-represented: about 3.5% of the library has one in this group of screens.

Cc1ccc(C2C3=C(CC(C)(C)CC3=O)NC3=C2C(=O)c2ccccc23)cc1 (stereo not given)	none
O=C(CN1CCN(Cc2ccccc2Cl)C1=O)NC1CCCCCCC1	none
COC(=O)C1=C(C)NC(C)=C(C(=O)OCC2CCCO2)C1c1cccc(Br)c1 (stereo not given)	none
O=c1/c(=C/c2cccc3ccccc23)sc2ncnn12	none
CCOC(=O)c1sc2nc(C)nc(NCc3ccc(Cl)cc3)c2c1C	RGS4 act -7.8 | RGS4 act valid 90 | RGS4 act ctr 42
COc1ccc(CCN=C(N)NS(=O)(=O)c2ccc(C)c(C)c2)cc1OC	none
O=C(/C=C/c1ccccc1Cl)c1ccc(O)cc1	none
COc1cc2c(cc1Cl)/C(=C\CCN(C)C)c1ccccc1S2	RGS4 act -9.7 | RGS4 act valid 92 | RGS4 act ctr 67
C=CCNCC(O)COc1ccc(C(C)=O)cc1OC (stereo not given)	none
CC1CCC(C(C)C)C(OC(=O)C[n+]2cc(-c3ccc(Cl)cc3)n3c2CCCCC3)C1 (stereo not given)	RGS4 act -11.4 | RGS4 act valid 93.5 | RGS4 act ctr 94.3
O=C(Nc1ccc2c(c1)CCCN2C(=O)c1ccccc1)c1ccccc1	RGS4 act -9.03 | RGS4 act valid 62.0 | RGS4 act ctr inactive
O=C1CCC(c2ccccc2)(C2CCN(Cc3ccccc3)CC2)C(=O)N1 (stereo not given)	RGS4 act -7.8 | RGS4 act valid 94 | RGS4 act ctr 94
COc1ccc(OS(=O)(=O)c2c(C)noc2C)cc1	RGS4 act -9.3 | RGS4 act valid 84 | RGS4 act ctr 41
CN(C)CC[C@@H](c1ccc(Cl)cc1)c1ccccn1	RGS4 act -13 | RGS4 act valid 57 | RGS4 act ctr inactive
CCCC1(C(=O)OC)NC(c2ccc(OC)cc2OC)C2C(=O)N(c3cccc(C(C)=O)c3)C(=O)C21 (stereo not given)	none
Cc1cccc(-c2n[nH]c(=S)n2Cc2ccccc2)c1	RGS4 act -8 | RGS4 act valid inactive | RGS4 act ctr inactive
CCCS(=O)(=O)c1c(S(=O)(=O)CCC)c2cnccn2c1C(=O)c1ccc(CC)cc1	none
COc1cccc(-c2csc(N3CCN(C(=S)NCC(C)C)CC3)n2)c1	RGS4 act -7.7 | RGS4 act valid 80 | RGS4 act ctr 56
CCN1CC=C2C(C#N)=C(N)C(C#N)(C#N)[C@H](c3cccc(OC)c3OC)[C@H]2C1	none
Cc1ccc(NS(=O)(=O)c2c(C)nc3sccn3c2=O)c(C)c1	none
CN(C)C(C)(C)/C=C/C(O)(c1ccccc1)c1ccccc1	RGS4 act -8.7 | RGS4 act valid 88 | RGS4 act ctr 64
CCCCn1c(N)c(N(CCOC)C(=O)c2cccc(S(=O)(=O)N(C)c3ccc(C)cc3)c2)c(=O)[nH]c1=O	none
CN1/C(=C\C(=O)Nc2ccc(Br)cc2)C(C)(C)c2ccccc21	RGS4 act -9.2 | RGS4 act valid 92 | RGS4 act ctr 96
CCCCNc1c(-c2ccc(OC)c(Sc3ccc(OC)cc3)c2)nc2ccccn12	RGS4 act -11.1 | RGS4 act valid 91.0 | RGS4 act ctr 71.3
CC(/C=N/n1c(-c2cccnc2)n[nH]c1=S)=C\c1ccco1	none
CCN(CC)C1CCN(C(=O)c2cc(COc3cccc4cccnc34)on2)C1 (stereo not given)	RGS4 act -9.2 (no result: MrgX1 PAM, MrgX1 agonist, MrgX1 antag) | RGS4 act valid 90 | RGS4 act ctr 75
CSc1ncccc1C(=O)Nc1ccc(F)c(F)c1F	none
CC(C(=O)NCC1(c2ccccc2)CCCC1)N1CCCC1 (stereo not given)	RGS4 act -7.9 | RGS4 act valid 64 | RGS4 act ctr 84
